Measurements: article PMC4539048 (Science translational medicine, 2015)
Converted amounts (≈) assume the structure as drawn. “And” between values parts separate entries of the source, which are not always exact repeats. Equal entries are not always repeated. Marks after values point to notes of the source that are not given here.

Assays:
P. cynomolgi DHODH = P. cynomolgi DHODH (Plasmodium cynomolgi, UniProt K6UE05); test: DHODH inhibition, DCIP spectrophotometric assay; type: biochemical
rabbit DHODH = rabbit DHODH (Oryctolagus cuniculus, UniProt G1SWF3); test: DHODH inhibition, DCIP spectrophotometric assay; type: biochemical
pig DHODH = pig DHODH (Sus scrofa, UniProt F1S3B0); test: DHODH inhibition, DCIP spectrophotometric assay; type: biochemical
P. falciparum 3D7 [1] = test: In vitro P. falciparum 3D7 growth inhibition; type: cell-based; conditions: Plasmodium falciparum, 3D7, read-out: P. falciparum 3D7 growth inhibition EC50
Summary of the method: (§1)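 SYBR-green growth assay on P. falciparum 3D7 and drug-resistant lines, including chloroquine- and pyrimethamine-resistant parasites, cultured in RPMI-1640 with 0.5% Albumax-II. At least triplicate data per concentration. EC50 from the log(inhibitor) vs response variable-slope (four-parameter) fit by nonlinear least squares, reported with 95% confidence intervals of the fit.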

P. falciparum 3D7 [2] = test: In vitro killing curves / 48 h growth assay, P. falciparum 3D7 blood stage; type: cell-based
[3] = system: 9 strains of P. falciparum; test: In vitro blood-stage activity on 9 strains of P. falciparum; type: cell-based; conditions: Plasmodium falciparum, read-out: EC50 range over all tested strains
Summary of the method: as §1

[4] = system: P. falciparum early stage gametocytes stage III – IV; strain NF54; test: Early stage gametocyte assay; type: cell-based
[5] = system: P. falciparum gametocytes stages IV–V; test: Gametocyte assay stages IV–V; type: cell-based
P. falciparum gametes = test: Dual gamete formation assay; type: cell-based
[6] = system: P. falciparum Pf3D7_0087/N9; test: P. falciparum SCID mouse 4-day dosing efficacy model; type: in vivo
P. falciparum Dd2 = type: cell-based; conditions: Dd2, 3xEC50
[7] = system: P. falciparum Dd2 and resistant clones; test: microbe, parasite or virus in culture; type: cell-based; conditions: Plasmodium falciparum, DD2|DSM265, read-out: DSM265 Dd2 EC50, Dd2/wt
P. falciparum parasites = test: Drug combination, fixed-ratio isobologram method; type: cell-based; conditions: artemisinin derivatives, OZ439, chloroquine, piperaquine, pyronaridine, mefloquine, lumefantrine, atovaquone, proguanil, P218, pyrimethamine
[8] = Chemical and physical stability; type: physicochemical
Caco-2 permeability = type: in vitro ADME; conditions: human, Caco-2
Caco-2 cell monolayers = test: Caco-2 permeability; type: in vitro ADME
[9] = Plasma protein binding, mouse; type: in vitro ADME
CYP2C8 = CYP2C8 (Homo sapiens, UniProt P10632); test: Metabolism by individual human CYP enzymes; type: in vitro ADME; conditions: CYP2C8 Supersomes
[10] = Stability in hepatic microsomes and cryopreserved hepatocytes; type: in vitro ADME; conditions: across species
[11] = Intravenous pharmacokinetics in monkeys and dogs; type: in vivo; conditions: male (dogs), female (monkeys), macaque (monkeys), beagle (dogs), monkey, dog, plasma
Summary of the method: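 Male beagle dogs and female macaque monkeys received a single intravenous dose. Blood was collected into anticoagulant tubes and plasma was separated by centrifugation. Parent compound and metabolites were quantified by LC/MS. Typically 2–6 animals were used per study, with standard deviation given where n>2.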

Pharmacokinetics in mice = type: in vivo; conditions: female, Swiss outbred, mouse, plasma
Summary of the method: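 Single-dose PK in female Swiss outbred mice or male beagle dogs, dosed IV and orally in a range of formulations. Blood was drawn into anticoagulant tubes and plasma separated by centrifugation. Compound was quantified by LC/MS, typically in 2–6 animals per study, with SD given where n>2.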

[12] = Human pharmacokinetic prediction
panel of human kinases = test: Panel of human kinases; type: biochemical; conditions: University of Dundee
[13] = system: key CYP enzymes (not individually named); test: CYP inhibition in human liver microsomes; type: in vitro ADME
Summary of the method: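 Inhibition of CYP isoforms was measured by a substrate-specific approach in human liver microsomes.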

[14] = system: micronucleated polychromatic erythrocytes; test: Oral bone marrow micronucleus test; type: in vivo; conditions: male CD1 mice
[15] = system: rabbit cardiac ventricular wedge; test: Rabbit cardiac ventricular wedge assay
[16] = 7-day repeat dose toxicity study in mice; type: in vivo; conditions: highest dose tested, Day 7
Summary of the method: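 Mice received the test compound orally once daily at 25–200 mg/kg/day for 7 days in an exploratory (non-GLP) toxicology study. They were monitored daily for clinical signs, body weight and food consumption, with haematology, clinical chemistry and histopathology. Plasma toxicokinetic parameters, including average concentration over the dosing interval, were derived on day 1 and day 7.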

[17] = 10-day repeat dose toxicity study in dogs; type: in vivo; conditions: highest dose tested, Day 1
Summary of the method: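 Male beagle dogs were dosed orally every other day in the fed state over a 10-day repeat-dose exploratory (non-GLP) toxicology study. They were monitored daily for clinical signs, body weight and food consumption, with haematology, clinical chemistry and histopathology. Plasma toxicokinetics were taken on day 1 to give Cav, and full toxicokinetics were not collected after the final dose.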

[18] = system: G6PD-deficient human red blood cells; type: in vivo, NOD-SCID mice; conditions: blood type A- G6PD-deficient human red blood cells
P. berghei DHODH = conditions: cited from earlier work
P. yoelii DHODH = conditions: cited from earlier work
[19] = system: Salmonella typhimurium-E. coli; test: 5-strain bacterial reverse mutation assay
[20] = determined 24 h after the last dose

Chain of pig DHODH (F1S3B0 1-395): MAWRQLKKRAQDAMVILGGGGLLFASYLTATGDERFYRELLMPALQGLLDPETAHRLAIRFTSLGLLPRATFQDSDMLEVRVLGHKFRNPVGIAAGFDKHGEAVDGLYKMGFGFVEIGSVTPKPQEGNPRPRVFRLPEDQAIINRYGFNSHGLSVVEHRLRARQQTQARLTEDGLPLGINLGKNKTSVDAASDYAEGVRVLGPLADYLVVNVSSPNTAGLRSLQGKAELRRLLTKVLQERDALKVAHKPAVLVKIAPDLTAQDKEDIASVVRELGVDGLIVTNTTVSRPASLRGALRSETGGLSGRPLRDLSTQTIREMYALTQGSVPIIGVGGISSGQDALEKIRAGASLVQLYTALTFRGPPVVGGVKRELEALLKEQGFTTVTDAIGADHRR
Chain of CYP2C8 (P10632 whole entry): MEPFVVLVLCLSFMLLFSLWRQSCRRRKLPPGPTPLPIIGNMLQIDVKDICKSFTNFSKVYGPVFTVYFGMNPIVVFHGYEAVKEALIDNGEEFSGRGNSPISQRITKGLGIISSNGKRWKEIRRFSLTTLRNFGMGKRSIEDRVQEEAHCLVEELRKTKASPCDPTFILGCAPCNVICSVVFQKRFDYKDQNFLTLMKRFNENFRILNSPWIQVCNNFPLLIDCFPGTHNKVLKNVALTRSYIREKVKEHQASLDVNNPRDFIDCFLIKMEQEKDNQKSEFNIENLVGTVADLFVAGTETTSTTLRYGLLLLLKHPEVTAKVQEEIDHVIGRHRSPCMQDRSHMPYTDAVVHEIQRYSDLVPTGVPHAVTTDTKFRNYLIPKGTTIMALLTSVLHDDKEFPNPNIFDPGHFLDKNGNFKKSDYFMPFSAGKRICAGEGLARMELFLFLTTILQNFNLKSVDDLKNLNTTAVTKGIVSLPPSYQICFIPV
Chain of rabbit DHODH (G1SWF3 1-395): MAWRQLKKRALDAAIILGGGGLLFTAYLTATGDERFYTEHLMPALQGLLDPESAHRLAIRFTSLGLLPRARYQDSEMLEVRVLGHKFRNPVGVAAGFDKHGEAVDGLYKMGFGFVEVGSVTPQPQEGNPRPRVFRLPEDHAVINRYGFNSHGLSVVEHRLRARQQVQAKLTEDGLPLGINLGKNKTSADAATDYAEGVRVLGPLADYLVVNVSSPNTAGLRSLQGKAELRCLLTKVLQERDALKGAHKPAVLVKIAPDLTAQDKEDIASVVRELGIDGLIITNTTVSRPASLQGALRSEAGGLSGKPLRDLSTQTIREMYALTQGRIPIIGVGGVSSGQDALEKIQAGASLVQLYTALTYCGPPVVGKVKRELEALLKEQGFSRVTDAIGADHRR

Cc1cc(Nc2ccc(S(F)(F)(F)(F)F)cc2)n2nc(C(C)(F)F)nc2n1 [DSM265, 2-(1,1-difluoroethyl)-5-methyl-[N-[4-(pentafluorosulfanyl)phenyl]1,2,4]triazolo[1,5-a]pyrimidin-7-amine]
IC50 (P. cynomolgi DHODH): 0.012 µM | IC50 (rabbit DHODH): > 98.7 µM | IC50 (pig DHODH): > 98.7 µM | EC50 (P. falciparum 3D7 [1]): 1.8 ng/mL (≈ 4.33 nM) | EC50 (P. falciparum 3D7 [2]; Plasmodium falciparum, 3D7, 48 h, read-out: P. falciparum 3D7 in vitro growth assay EC50): 4.6 ng/mL (≈ 11.1 nM) | lag-phase prior to parasite killing (P. falciparum 3D7 [2]; at 1xEC50): 96 h | lag-phase prior to parasite killing (P. falciparum 3D7 [2]; at 3xEC50 and above): 24 to 48 h | Unbound in vitro MPC (kill assay) (P. falciparum 3D7 [2]; corrected with fraction unbound in 0.5% Albumax II in RPMI-1640): 0.002 µg/mL and 0.0020 µg/mL | P. falciparum 3D7 in vitro MPC (kill assay) (P. falciparum 3D7 [2]; minimum parasiticidal concentration = 3xEC50): 0.014 μg/mL and 0.014 ^a μg/mL | EC50 [3]: 1 to 4 ng/mL (≈ 2.41 to 9.63 nM) | EC50 ([4]; Plasmodium falciparum, NF54, read-out: EC50, early stage gametocytes stage III – IV): > 420 ng/mL | EC50, early stage gametocytes stage III – IV ([4]; strain NF54): no activity | EC50, gametocytes stages IV–V [5]: no activity | EC50 ([5]; Plasmodium falciparum, read-out: EC50, gametocytes stages IV–V): > 16000 ng/mL | EC50, dual gamete formation assay (P. falciparum gametes): inactive | blood concentration 23 h after the last dose, estimate of the MPC ([6]; 13 mg/kg/day (6.4 mg/kg b.i.d.), oral, 4 days): 0.53 µg/mL | SCID mouse in vivo MPC (plasma) ([6]; blood converted to plasma with blood to plasma ratio 0.5): 1.1 ^c μg/mL | Unbound SCID mouse in vivo MPC (plasma) ([6]; corrected with fraction unbound 0.001): 0.0011 µg/mL | ED90 [6, 20]: 1.5 mg/kg/12 h | dose at the MPC [6, 20]: 6.4 mg/kg/12 h | MIR, range over two independent studies (P. falciparum Dd2): 2×10^5–2×10^7 parasites | EC50 [7]: 2.2 ng/mL (≈ 5.3 nM) | interaction with other antimalarials (P. falciparum parasites): additive | stability of solutions subjected to simulated sunlight [8]: degradation | chemical stability in the solid state ([8]; 30°/65% relative humidity for up to 24 months): chemically stable | Papp A→B (Caco-2 permeability): > 30 ×10⁻⁶ cm/s | BCS classification (Caco-2 cell monolayers; from high permeability and low aqueous solubility): BCS Class II | substrate for Pgp and BCRP (Caco-2 cell monolayers; with verapamil and fumitremorgin C): not a substrate | fraction unbound [9]: 0.003 | extent of metabolism (CYP2C8): 0.032 μL/min/pmol CYP | degradation in hepatic microsomes and cryopreserved hepatocytes [10]: minimal degradation | half-life [11]: 10 to 45 h | half-life (Pharmacokinetics in mice): 2 to 4 h | plasma MPC used for the human dose prediction [12]: 1 to 2 µg/mL | activity against a panel of human kinases (panel of human kinases): minimal activity | IC50 [13]: > 10000 ng/mL | micronucleated polychromatic erythrocytes [14]: no increase | QT and Tp-e interval ([15]; at 1 or 0.5 Hz): did not cause any significant prolongation | Torsade de Pointes (TdP)-type arrhythmias ([15]; tested up to 5 μg/mL): no Torsade de Pointes (TdP)-type arrhythmias were observed | average plasma concentration within a dosing interval (Cav) [16]: 11700 ng/mL | average plasma concentration within a dosing interval (Cav) [17]: 16400 ng/mL | hemolytic toxicity [18]: not hemolytic | activity against P. berghei DHODH (P. berghei DHODH): poor activity | activity against P. yoelii DHODH (P. yoelii DHODH): poor activity | mutagenic activity (Ames test) [19]: non-mutagenic
